Molecules are shown by their SMILES. Where only a bound is given, the exact number is not on record here.

The experiment concerns the target T1, GFP-myo1e-tail (His6-GFP-myo1e-tail) (Homo sapiens, UniProt Q12965).
T1 sequence (Q12965 710-1108): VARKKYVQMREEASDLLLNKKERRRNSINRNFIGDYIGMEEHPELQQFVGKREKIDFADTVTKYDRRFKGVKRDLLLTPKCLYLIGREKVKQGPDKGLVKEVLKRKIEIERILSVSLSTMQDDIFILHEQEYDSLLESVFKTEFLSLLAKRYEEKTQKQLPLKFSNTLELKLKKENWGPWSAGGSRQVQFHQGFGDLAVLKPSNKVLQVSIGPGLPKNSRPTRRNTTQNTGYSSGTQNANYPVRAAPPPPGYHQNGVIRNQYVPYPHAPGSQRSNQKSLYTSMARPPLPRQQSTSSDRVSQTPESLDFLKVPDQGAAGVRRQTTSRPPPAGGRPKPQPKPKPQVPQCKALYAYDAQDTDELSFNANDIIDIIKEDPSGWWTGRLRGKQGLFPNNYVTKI
As to the kind of experiment: LUV sedimentation, GFP fluorescence of supernatant. It is filed as binding. Summed up:
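His6-GFP-myo1e-tail co-expressed with calmodulin in Sf9 cells, purified on Ni-NTA then MonoS, and quantified by A488 (ε 55,000 M⁻¹cm⁻¹). 40 nM protein was mixed with sucrose-loaded 100-nm LUVs (e.g., DOPC with 2% phosphoinositide) in HNa100 (10 mM HEPES pH 7.0, 100 mM NaCl, 1 mM EGTA, 1 mM DTT) with 1 µM calmodulin and 0.25 mg/ml GST. Spun 150,000 × g, 30 min, 25°C; supernatant GFP fluorescence read. Hyperbolic fit gave K_eff versus total lipid.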
`CCCCCCCC/C=C\CCCCCCCC(=O)OC[C@H](COP(=O)(O)O[C@H]1[C@H](O)[C@@H](OP(=O)(O)O)[C@H](OP(=O)(O)O)[C@@H](OP(=O)(O)O)[C@H]1O)OC(=O)CCCCCCC/C=C\CCCCCCCC` [2% 18:1 PtdIns(3,4,5)P3, 1,2-dioleoyl-sn-glycerol-3-phospho-(1’-myo-inositol-3’,4’,5’-trisphosphate)] gave a Kd of 3.2 ± 0.4 µM.

In turn, `CCCCCCCC/C=C\CCCCCCCC(=O)OC[C@H](COP(=O)(O)O[C@@H]1[C@H](O)[C@H](OP(=O)(O)O)[C@@H](O)[C@H](OP(=O)(O)O)[C@H]1O)OC(=O)CCCCCCC/C=C\CCCCCCCC` [2% 18:1 PtdIns(3,5)P2, 1,2-dioleoyl-sn-glycerol-3-phospho-(1’-myo-inositol-3’,5’-bisphosphate)] returned a dissociation constant (Kd) of 13 ± 2.1 µM.

Regarding `CCCCCCCC/C=C\CCCCCCCC(=O)OC[C@H](COP(=O)(O)OC[C@H](N)C(=O)O)OC(=O)CCCCCCC/C=C\CCCCCCCC` [80% DOPS, 1,2-dioleoyl-sn-glycero-3-phospho-L-serine], binding was characterised by a dissociation constant (Kd) of 0.51 ± 0.1 µM.

Take `CCCCCCCC/C=C\CCCCCCCC(=O)OC[C@H](COP(=O)([O-])OCC[N+](C)(C)C)OC(=O)CCCCCCC/C=C\CCCCCCCC` [100% DOPC, 1,2-dioleoyl-sn-glycero-3-phosphocholine]: the Kd is more than 400 µM.

The record behind these values is paper PMC2976041 (Biochemistry, 2010).
